# Active and inactive are the calls of the source. No cut-off for these calls is given here.
# Legend:
# SK-MEL-5 = assay: Antitumor activity against human SK-MEL-5 cells after 48 hrs by SRB assay; type: functional; conditions: SK-MEL-5, 48 h
# Procedure, shortened: (§1)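 Run at NCI in the 60-line human tumour panel. Five concentrations at 10-fold dilutions starting from 10^-4 M, with continuous exposure for 48 h. Growth was read by sulforhodamine B protein staining. GI50 (+50% growth), TGI (0% growth) and LC50 were interpolated from the curves, and MG-MID is the arithmetic mean across all tested lines.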
# [1] = Antitumor activity against human MCF7/ADR-RES cells after 48 hrs by SRB assay; type: functional; conditions: NCI/ADR-RES; procedure, shortened: as §1
# SR = assay: Antitumor activity against human SR cells after 48 hrs by SRB assay; type: functional; procedure, shortened: as §1
# Malme-3M = assay: Antitumor activity against human MALME3M cells after 48 hrs by SRB assay; type: functional; procedure, shortened: as §1
# SK-MEL-2 = assay: Antitumor activity against human SK-MEL-2 cells after 48 hrs by SRB assay; type: functional; conditions: SK-MEL-2, 48 h; procedure, shortened: as §1
# MCF7 = assay: Antitumor activity against human MCF7 cells after 48 hrs by SRB assay; type: functional; conditions: MCF7, 48 h; procedure, shortened: as §1
# Tru-Pr1 = assay: Effect on cell cycle in human […] cells at 10 uM after 48 hrs by FACS analysis; type: functional, cell-based
# Procedure, shortened: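 TSU-Pr1 prostate carcinoma cells (5×10^5) in exponential growth were treated for 48 h. They were then centrifuged, fixed in ice-cold 70% ethanol, treated with lysis buffer containing RNase, and stained with propidium iodide. DNA content and cell-cycle phases were read by flow cytometry.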
# [2] = Antitumor activity against human HL60(TB) cells after 48 hrs by SRB assay; type: functional, HL-60(TB); conditions: HL-60, 48 h
# Procedure, shortened: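 NCI 60-cell-line primary screen: five concentrations at 10-fold dilutions starting from 10^-4 M. Cells exposed to drug continuously for 48 h. Growth estimated by sulforhodamine B protein assay. GI50 is the interpolated molar concentration giving +50% growth, TGI the concentration giving 0% growth, and LC50 the concentration giving 50% net cell death.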
# SW-620 = assay: Antitumor activity against human SW620 cells after 48 hrs by SRB assay; type: functional; conditions: SW-620, 48 h; procedure, shortened: as §1
# MOLT-4 = assay: Antitumor activity against human MOLT4 cells after 48 hrs by SRB assay; type: functional; conditions: MOLT-4, 48 h; procedure, shortened: as §1
# UACC-257 = assay: Antitumor activity against human UACC257 cells after 48 hrs by SRB assay; type: functional; conditions: UACC-257, 48 h; procedure, shortened: as §1
# KM12 = assay: Antitumor activity against human KM12 cells after 48 hrs by SRB assay; type: functional; conditions: KM12, 48 h; procedure, shortened: as §1
# [3] = Antitumor activity against human NCI60 cells after 48 hrs by SRB assay; type: functional; conditions: NCI60, 48 h; for TGI: read-out: pTGI (converted); procedure, shortened: as §1
# Hs-578T = assay: Antitumor activity against human HS578T cells after 48 hrs by SRB assay; type: functional; procedure, shortened: as §1
# K562 = assay: Antitumor activity against human K562 cells after 48 hrs by SRB assay; type: functional; conditions: K562, 48 h; procedure, shortened: as §1
# MDA-MB-435 = assay: Antitumor activity against human MDA-MB-435 cells after 48 hrs by SRB assay; type: functional; conditions: MDA-MB-435, 48 h; procedure, shortened: as §1
# MDA-MB-231 = assay: Antitumor activity against human MDA-MB-231 cells after 48 hrs by SRB assay; type: functional; conditions: MDA-MB-231, 48 h; procedure, shortened: as §1
# UACC-62 = assay: Antitumor activity against human UACC62 cells after 48 hrs by SRB assay; type: functional; conditions: UACC-62, 48 h; procedure, shortened: as §1
# SK-MEL-28 = assay: Antitumor activity against human SK-MEL-28 cells after 48 hrs by SRB assay; type: functional; conditions: SK-MEL-28, 48 h; procedure, shortened: as §1
# LOX IMVI = assay: Antitumor activity against human LOXIMVI cells after 48 hrs by SRB assay; type: functional; procedure, shortened: as §1
# RPMI-8226 = assay: Antitumor activity against human RPMI8226 cells after 48 hrs by SRB assay; type: functional; conditions: RPMI-8226, 48 h; procedure, shortened: as §1
# MDA-N = assay: Antitumor activity against human MDA-N cells after 48 hrs by SRB assay; type: functional; procedure, shortened: as §1
# COLO 205 = assay: Antitumor activity against human COLO205 cells after 48 hrs by SRB assay; type: functional; conditions: COLO 205, 48 h; procedure, shortened: as §1
# HCT-116 = assay: Antitumor activity against human HCT116 cells after 48 hrs by SRB assay; type: functional; conditions: HCT-116, 48 h; procedure, shortened: as §1
# M14 = assay: Antitumor activity against human M14 cells after 48 hrs by SRB assay; type: functional; conditions: M14, 48 h; procedure, shortened: as §1
# HT-29 = assay: Antitumor activity against human HT29 cells after 48 hrs by SRB assay; type: functional; conditions: HT-29, 48 h; procedure, shortened: as §1
# T47D = assay: Antitumor activity against human T47D cells after 48 hrs by SRB assay; type: functional; procedure, shortened: as §1
smiles,measurement,setting,value
COc1ccc2cc(CN3CCC(C4CCN(Cc5ccc6cc(OC)ccc6c5)CC4)CC3)ccc2c1,GI50,SK-MEL-5,1480 nM
same,GI50,[1],13200 nM
same,GI50,SR,1230 nM
same,GI50,Malme-3M,2290 nM
same,GI50,SK-MEL-2,6460 nM
same,GI50,MCF7,5250 nM
same,Activity,Tru-Pr1,inactive
same,GI50,[2],2630 nM
same,GI50,SW-620,3160 nM
same,GI50,MOLT-4,2190 nM
same,GI50,UACC-257,2040 nM
same,GI50,KM12,3240 nM
same,GI50,[3],2950 nM
same,TGI,[3],9770 nM
same,GI50,Hs-578T,10700 nM
same,GI50,K562,501 nM
same,GI50,MDA-MB-435,1910 nM
same,GI50,MDA-MB-231,3310 nM
same,GI50,UACC-62,1910 nM
same,GI50,SK-MEL-28,2630 nM
same,GI50,LOX IMVI,2820 nM
same,GI50,RPMI-8226,1740 nM
same,GI50,MDA-N,1700 nM
same,GI50,COLO 205,1620 nM
same,GI50,HCT-116,3470 nM
same,GI50,M14,2450 nM
same,GI50,HT-29,3390 nM
same,GI50,T47D,1780 nM
c1ccc2cc(CNCCOCCOCCNCc3ccc4ccccc4c3)ccc2c1,GI50,[3],1700 nM
same,LC50,[3],10000 nM
same,TGI,[3],3720 nM
COc1ccc2cc(CNCCOCCOCCNCc3ccc4cc(OC)ccc4c3)ccc2c1,GI50,[3],724 nM
same,LC50,[3],5250 nM
same,TGI,[3],1910 nM
COc1ccc2cc(CNCCCCCCCCCCCCNCc3ccc4cc(OC)ccc4c3)ccc2c1,GI50,[3],15500 nM
same,LC50,[3],55000 nM
same,TGI,[3],29500 nM
COc1ccc2cc(CNCCCCCCNCc3ccc4cc(OC)ccc4c3)ccc2c1,GI50,[3],603 nM
same,LC50,[3],4070 nM
same,TGI,[3],1740 nM
COc1ccc2cc(CNCCCN3CCN(CCCNCc4ccc5cc(OC)ccc5c4)CC3)ccc2c1,GI50,[3],1100 nM
same,LC50,[3],5620 nM
same,TGI,[3],2450 nM
c1ccc2c(CN3CCC(C4CCN(Cc5cccc6ccccc56)CC4)CC3)cccc2c1,GI50,[3],1950 nM
same,LC50,[3],9550 nM
same,TGI,[3],4270 nM
c1ccc2c(CNCCCCCCNCc3cccc4ccccc34)cccc2c1,GI50,[3],5370 nM
same,LC50,[3],29500 nM
same,TGI,[3],12300 nM
COc1ccc2cc(CNCCCCCCCCNCc3ccc4cc(OC)ccc4c3)ccc2c1,GI50,[3],1150 nM
same,LC50,[3],6310 nM
same,TGI,[3],2400 nM
c1ccc2c(CNCCCN3CCN(CCCNCc4cccc5ccccc45)CC3)cccc2c1,GI50,[3],6610 nM
same,LC50,[3],43700 nM
same,TGI,[3],19500 nM
c1ccc2c(CNCCCCCCCCCCCCNCc3cccc4ccccc34)cccc2c1,GI50,[3],2190 nM
same,TGI,[3],4370 nM
O=C1c2c(O)ccc(O)c2C(=O)c2c(NCCNCCO)ccc(NCCNCCO)c21 [MITOXANTRONE],GI50,[3],47.9 nM
same,TGI,[3],692 nM
c1ccc2cc(CN3CCC(C4CCN(Cc5ccc6ccccc6c5)CC4)CC3)ccc2c1,GI50,[3],2880 nM
same,LC50,[3],25100 nM
same,TGI,[3],8320 nM
COc1cc(NS(C)(=O)=O)ccc1Nc1c2ccccc2nc2ccccc12 [AMSACRINE],GI50,[3],229 nM
same,TGI,[3],3390 nM
c1ccc2c(CNCCCCCCCCNCc3cccc4ccccc34)cccc2c1,GI50,[3],2400 nM
same,TGI,[3],5250 nM

# From ChEMBL document CHEMBL1140056, “Design, synthesis, and antitumor activity of new bis-aminomethylnaphthalenes” (2008)
